Reference: publication PMC10718296 (RSC Advances, 2023)
Like-named read-outs stand apart in the source and are kept apart here.

Assays:
[1] = system: non-cancerous normal cell (Vero); assay: MTT-based cytotoxicity assay, normal Vero cell; details: for Cytotoxicity to non-cancerous cells (in words): cell viability assay up to 100 μM, Fig. 3
In short: (§1)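 Cells seeded at 10 000/well in medium with 5% FBS and held 48 h at 37 °C, 5% CO₂, 100% humidity. Test compound at various concentrations added for 48 h under the same conditions, in triplicate, with compound-free medium as control. MTT (5 mg ml⁻¹ solution) added for 4 h at 37 °C, formazan dissolved in DMSO, A570 read. % inhibition = 100 − A(sample)/A(control) × 100.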

[2] = system: hepatocellular carcinoma cell line (HepG2); assay: MTT-based cytotoxicity assay, HepG2; type: cell-based, human; details: read-out: Anticancer (IC50) HepG2
In short: as §1

[3] = system: laryngeal carcinoma cell line (Hep-2); assay: MTT-based cytotoxicity assay, Hep-2; type: cell-based, human; details: read-out: Anticancer (IC50) Hep-2
In short: as §1

[4] = system: human skin cancer cell line (A375); assay: MTT-based cytotoxicity assay, A375; type: cell-based
In short: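 Cells seeded at 10 000/well in medium with 5% FBS, grown 48 h at 37 °C, 5% CO₂, then exposed to test compound at various concentrations (up to 100 μM) for 48 h, in triplicate; medium alone as control. MTT solution (5 mg ml⁻¹) added for 4 h at 37 °C, formazan dissolved in DMSO, absorbance read at 570 nm; inhibition % = 100 − (A sample/A control × 100).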

[5] = system: breast cancer cell line (MCF-7); assay: MTT-based cytotoxicity assay, MCF-7; type: cell-based, human; details: read-out: Anticancer (IC50) MCF-7
In short: as §1

[6] = MTT, 48 hours, average of three independent experiments
[7] = Homo sapiens, A-375, 48 h, read-out: Anticancer (IC50) A375, MTT, 48 hours, average of three independent experiments

Molecule | IC50 ([1]; read-out: Anticancer (IC50) Vero, MTT, 48 hours, non-cancerous normal cell, average of three independent experiments) | IC50 [2, 6] | IC50 [3, 6] | IC50 ([4]; read-out: Anticancer (IC50) A375, MTT, 48 hours, average of three independent experiments) | IC50 [5, 6] | IC50 ([2]; Homo sapiens, HepG2, 48 h) | IC50 ([3]; Homo sapiens, HEp-2, 48 h) | IC50 [4, 7] | IC50 ([5]; Homo sapiens, MCF7, 48 h) | Cytotoxicity to non-cancerous cells (in words) [1]
2-(2-Nitrophenyl)imidazo[1,2-a]pyrazin-3-amine [10l] | 67 ± 4.54 µM | 32 ± 4.64 µM | 64 ± 2.45 µM | 27 ± 5 µM | 80 ± 4.53 µM | – | – | – | – | –
CC(C)(C)Nc1c(-c2ccc([N+](=O)[O-])cc2)nc2cnccn12 [10a, N-(tert-Butyl)-2-(4-nitrophenyl)imidazo[1,2-a]pyrazin-3-amine] | – | – | – | – | – | 40 ± 2.52 µM | 50 ± 3.42 µM | 36 ± 3.1 µM | > 100 µM | –
CC(C)(C)Nc1c(-c2ccc(N)cc2)nc2cnccn12 [10b, 2-(4-Aminophenyl)-N-(tert-butyl)imidazo[1,2-a]pyrazin-3-amine] | – | – | – | – | – | 18 ± 1.32 µM | 20 ± 1.64 µM | 16 ± 0.96 µM | 21 ± 1.64 µM | non-toxic to non-cancerous cells
Nc1c(-c2ccc([N+](=O)[O-])cc2)nc2cnccn12 [10c, 2-(4-Nitrophenyl)imidazo[1,2-a]pyrazin-3-amine] | – | – | – | – | – | 30 ± 1.43 µM | 45 ± 1.6 µM | 24 ± 2.48 µM | 40 ± 3.8 µM | –
Nc1ccc(-c2nc3cnccn3c2N)cc1 [10d, 2-(4-Aminophenyl)imidazo[1,2-a]pyrazin-3-amine] | – | – | – | – | – | 34 ± 2.64 µM | 38 ± 2.2 µM | 25 ± 1.45 µM | 30 ± 3.32 µM | –
CC(C)(C)Nc1c(-c2ccccc2[N+](=O)[O-])nc2cnccn12 [10e, N-(tert-Butyl)-2-(2-nitrophenyl)imidazo[1,2-a]pyrazin-3-amine] | – | – | – | – | – | 40 ± 2.52 µM | 80 ± 1.37 µM | 34 ± 3.2 µM | 100 ± 8.64 µM | –
CC(C)(C)Nc1c(-c2ccccc2N)nc2cnccn12 [10f, 2-(2-Aminophenyl)-N-(tert-Butyl)imidazo[1,2-a]pyrazin-3-amine] | – | – | – | – | – | 20 ± 4.64 µM | 25 ± 5.2 µM | 20 ± 1.57 µM | 26 ± 2.38 µM | –
Nc1ccccc1-c1nc2cnccn2c1N [10g, 2-(2-Aminophenyl)imidazo[1,2-a]pyrazin-3-amine] | – | – | – | – | – | 25 ± 4.54 µM | 22 ± 2.15 µM | 20 ± 5.8 µM | 30 ± 1.24 µM | –
CN(C)c1ccc(-c2nc3cnccn3c2NC(C)(C)C)cc1 [10h, N-(tert-Butyl)-2-(4-(dimethylamino)phenyl)imidazo[1,2-a]pyrazin-3-amine] | – | – | – | – | – | 34 ± 5.5 µM | 45 ± 0.5 µM | 30 ± 2.84 µM | 50 ± 6.41 µM | –
CN(C)c1ccc(-c2nc3cnccn3c2N)cc1 [10i, 2-(4-(Dimethylamino)phenyl)imidazo[1,2-a]pyrazin-3-amine] | – | – | – | – | – | 26 ± 0.9 µM | 28 ± 3.1 µM | 16 ± 1.2 µM | 17 ± 0.52 µM | non-toxic to non-cancerous cells
O=[N+]([O-])c1ccc(-c2nc3cnccn3c2NC2CCCCC2)cc1 [10j, N-Cyclohexyl-2-(4-nitrophenyl)imidazo[1,2-a]pyrazin-3-amine] | – | – | – | – | – | 40 ± 1.4 µM | 44 ± 6.4 µM | 25 ± 5.41 µM | 24 ± 0.15 µM | –
Nc1ccc(-c2nc3cnccn3c2NC2CCCCC2)cc1 [10k, 2-(4-Aminophenyl)-N-cyclohexylimidazo[1,2-a]pyrazin-3-amine] | – | – | – | – | – | 28 ± 2.48 µM | 34 ± 4.56 µM | 30 ± 1.5 µM | 65 ± 2.41 µM | –
Nc1ccccc1-c1nc2cnccn2c1NC1CCCCC1 [10m, 2-(2-Aminophenyl)-N-cyclohexylimidazo[1,2-a]pyrazin-3-amine] | – | – | – | – | – | 20 ± 2.15 µM | 28 ± 4.28 µM | 23 ± 1.5 µM | 44 ± 2.68 µM | –
CC(C)(C)Nc1c(-c2ccc([N+](=O)[O-])cc2)nc2ccccn12 [12a, N-(tert-Butyl)-2-(4-nitrophenyl)imidazo[1,2-a]pyridin-3-amine] | – | – | – | – | – | 30 ± 2.5 µM | 32 ± 5.5 µM | 45 ± 2.5 µM | 55 ± 5.25 µM | –
CC(C)(C)Nc1c(-c2ccc(N)cc2)nc2ccccn12 [12b, 2-(4-Aminophenyl)-N-(tert-butyl)imidazo[1,2-a]pyridin-3-amine] | – | – | – | – | – | 13 ± 1.2 µM | 11 ± 0.8 µM | 11 ± 0.07 µM | 11 ± 0.5 µM | non-toxic to non-cancerous cells
Nc1c(-c2ccc([N+](=O)[O-])cc2)nc2ccccn12 [12c, 2-(4-Nitrophenyl)imidazo[1,2-a]pyridin-3-amine] | – | – | – | – | – | 48 ± 4.8 µM | 35 ± 2.4 µM | 50 ± 1.8 µM | > 100 µM | –
Nc1ccc(-c2nc3ccccn3c2N)cc1 [12d, 2-(4-Aminophenyl)imidazo[1,2-a]pyridin-3-amine] | – | – | – | – | – | 35 ± 2.5 µM | 20 ± 5.8 µM | 38 ± 2.4 µM | 50 ± 1.82 µM | –
CC(C)(C)Nc1c(-c2ccccc2[N+](=O)[O-])nc2ccccn12 [12e, N-(tert-Butyl)-2-(2-nitrophenyl)imidazo[1,2-a]pyridin-3-amine] | – | – | – | – | – | 62 ± 4.8 µM | 55 ± 0.4 µM | > 100 µM | > 100 µM | –
CC(C)(C)Nc1c(-c2ccccc2N)nc2ccccn12 [12f, 2-(2-Aminophenyl)-N-(tert-butyl)imidazo[1,2-a]pyridin-3-amine] | – | – | – | – | – | 32 ± 0.1 µM | 28 ± 5 µM | 28 ± 1.5 µM | 24 ± 5.8 µM | –
Nc1c(-c2ccccc2[N+](=O)[O-])nc2ccccn12 [12g, 2-(2-Nitrophenyl)imidazo[1,2-a]pyridin-3-amine] | – | – | – | – | – | > 100 µM | 50 ± 5.2 µM | 62 ± 2.4 µM | > 100 µM | –
Nc1ccccc1-c1nc2ccccn2c1N [12h, 2-(2-Aminophenyl)imidazo[1,2-a]pyridin-3-amine] | – | – | – | – | – | 54 ± 1.5 µM | 44 ± 1.4 µM | 55 ± 1.5 µM | 61 ± 2.4 µM | –
CN(C)c1ccc(-c2nc3ccccn3c2NC(C)(C)C)cc1 [12i, N-(tert-Butyl)-2-(4-(dimethylamino)phenyl)imidazo[1,2-a]pyridin-3-amine] | – | – | – | – | – | 19 ± 1.3 µM | 20 ± 2.7 µM | 12 ± 0.7 µM | 17 ± 0.92 µM | non-toxic to non-cancerous cells
CN(C)c1ccc(-c2nc3ccccn3c2N)cc1 [12j, 2-(4-(Dimethylamino)phenyl)imidazo[1,2-a]pyridin-3-amine] | – | – | – | – | – | 35 ± 4.8 µM | 45 ± 5 µM | 25 ± 1.4 µM | 30 ± 5 µM | –
O=[N+]([O-])c1ccc(-c2nc3ccccn3c2NC2CCCCC2)cc1 [12k, N-Cyclohexyl-2-(4-nitrophenyl)imidazo[1,2-a]pyridin-3-amine] | – | – | – | – | – | 40 ± 1.5 µM | 30 ± 8 µM | 41 ± 5 µM | 52 ± 0.8 µM | –
Nc1ccc(-c2nc3ccccn3c2NC2CCCCC2)cc1 [12l, 2-(4-Aminophenyl)-N-cyclohexylimidazo[1,2-a]pyridin-3-amine] | – | – | – | – | – | 25 ± 0.2 µM | 20 ± 5.2 µM | 30 ± 0.1 µM | 35 ± 1.5 µM | –
COc1cccc2c1C(=O)c1c(O)c3c(c(O)c1C2=O)C[C@@](O)(C(=O)CO)C[C@@H]3O[C@H]1C[C@H](N)[C@H](O)[C@H](C)O1 [Doxorubicin, reference compound] | – | – | – | – | – | 1.5 ± 0.09 µM | 10 ± 0.5 µM | 5.16 µM | 0.85 ± 0.02 µM | –
